Data set [1] addresses GABA-A receptor; anion channel (Bos taurus) (UniProt P10063+P08220+P20237+P08219+P10064+P22300). Briefly: Concentration required to potentiate GABA-evoked currents in voltage-clamped bovine chromaffin cells by 300%. The class given is functional. In a few lines: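 Adult bovine chromaffin cells, primary culture, recorded 4 h to 2 days after plating. Whole-cell patch clamp, continuous superfusion with 140 mM NaCl, 2.8 mM KCl, 2 mM MgCl2, 1 mM CaCl2, 10 mM HEPES (pH 7.2). CsCl-based pipette solution, room temperature (18–22 °C). Currents filtered at 500 Hz. Steroid concentration enhancing the GABA-evoked response by 300% of control was interpolated; mean ± SEM of N cells.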

For data set [2], the target named is GABA-A receptor; anion channel. Description: The concentration required to inhibit 50% of binding of [35S]TBPS to Gamma-aminobutyric acid A receptor to rat whole brain membranes. It is filed as cell membranes.
For data set [3], the system named is Mus musculus. Description: Hypnotic dose was determined by observing loss of righting reflex for a minimum period of 30 sec in 50% of treated mice after i.v. administration. The class given is functional. The procedure, abridged:
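Male CFLP mice (25–35 g), tested in the light period. Groups of eight received an i.v. lateral tail vein injection over 10 s (10 mL kg-1) on a μmol/kg dose series, e.g. 2–16, with extra doses added. Vehicle was saline for amine salts; standards were in HPCD/saline, emulsion or saline. HD50 with 95% confidence limits was obtained by probit analysis of the fraction showing LRR ≥30 s.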

Data set [4] is described as follows: Therapeutic index by the ratio between LD50 to HD50.
The species named for data set [5] is Mus musculus. Briefly: Effect on interval between loss of righting reflex and return to righting reflex (sleep duration) was measured at a dose twice that of hypnotic dose; caused convulsions and was not tested for the sleeping duration. The class given is functional, organism-based.
Data set [6] has as its system Mus musculus. Description: Hypnotic dose by observing loss of righting reflex for a minimum period of 30 sec in 50% of treated mice after iv administration; caused convulsions and not tested further. The class given is functional, organism-based.

SMILES strings stand for the structures.

As a reminder, the IC50 is the concentration needed to halve the response being measured. Lower therefore signals higher potency. On to `CC(=O)[C@H]1CC[C@H]2[C@@H]3CC[C@H]4C[C@H](O)[C@@H](N5CCOC(C)(C)C5)C[C@]4(C)[C@H]3CC[C@]12C`, for which, in data set [1], the POT was 120 nM. The same molecule came in with an IC50 in data set [2] of 107 nM. For the same molecule, the HD50 in the data set with Mus musculus [3] worked out at 17.4 µM/kg.

For the molecule `CCCC(C)C1(CC)C(=O)NC(=S)NC1=O` (centres undefined) [THIOPENTAL], in data set [1], the POT was determined as 30000 nM. The same molecule returned a concentration for half-maximal inhibition (IC50) in data set [2] of 29500 nM. In the data set on Mus musculus [3], this molecule yielded an HD50 of 83 µM/kg. Besides, the selectivity ratio in data set [4] is 3.7.

In the case of `CC1(C)CN([C@H]2C[C@@]3(C)[C@@H](CC[C@@H]4[C@@H]3CC[C@]3(C)[C@@H](C(=O)CCl)CC[C@@H]43)C[C@@H]2O)CCO1`, the POT in data set [1] worked out at 380 nM. The molecule also returned a half-inhibitory concentration (IC50) in data set [2] of 39 nM. The molecule also yielded an HD50 in the data set on Mus musculus [3] of 17.6 µM/kg.

In data set [2], `CC(=O)[C@H]1CC[C@H]2[C@@H]3CC[C@H]4C[C@H](O)[C@@H](N5CCO[C@H](C(C)C)C5)C[C@]4(C)[C@H]3C(=O)C[C@]12C` displayed an IC50 of 90 nM. Moreover, in the data set with Mus musculus [3], the HD50 worked out at 3.4 µM/kg. For the same molecule, the selectivity ratio in data set [4] came out at 9.9.

For `CC(=O)[C@H]1CC[C@H]2[C@@H]3CC[C@H]4C[C@H](O)CC[C@]4(C)[C@H]3C(=O)C[C@]12C` [ALFAXALONE], the POT in data set [1] amounted to 700 nM. For the same molecule, the HD50 in the data set with Mus musculus [3] came out at 6.3 µM/kg.

For the molecule `CC[C@@H]1CN([C@H]2C[C@@]3(C)[C@@H](CC[C@H]4[C@@H]5CC[C@H](C(C)=O)[C@@]5(C)CC(=O)[C@@H]43)C[C@@H]2O)CCO1`, the POT in data set [1] worked out at 910 nM. For the same molecule, the IC50 in data set [2] is 317 nM. In the data set with Mus musculus [3], this molecule gave an HD50 of 8.7 µM/kg. The selectivity ratio in data set [4] came to 5.8.

In the case of `CC(=O)[C@H]1CC[C@H]2[C@@H]3CC[C@H]4C[C@H](O)[C@@H](N5CCO[C@H](C)C5)C[C@]4(C)[C@H]3CC[C@]12C`, in data set [1], the POT is 250 nM. For the same molecule, the IC50 in data set [2] is 369 nM. In addition, the HD50 with Mus musculus [3] was 15 µM/kg.

Take `CC(=O)[C@H]1CC[C@H]2[C@@H]3CC[C@H]4C[C@H](O)[C@@H](N5CCOC(C)(C)C5)C[C@]4(C)[C@H]3C(=O)C[C@]12C`: the POT in data set [1] was determined as 700 nM. The same molecule had an HD50 in the data set with Mus musculus [3] of 9.8 µM/kg.

Molecule `CC(=O)[C@H]1CC[C@H]2[C@@H]3CC[C@H]4C[C@H](O)[C@@H](N5C[C@@H](C)O[C@@H](C)C5)C[C@]4(C)[C@H]3C(=O)C[C@]12C` showed an IC50 in data set [2] of 3200 nM. Further, the HD50 in the data set with Mus musculus [3] came out at 14.4 µM/kg. Besides, the selectivity ratio in data set [4] was 5.8.

As to `CC(=O)[C@H]1CC[C@H]2[C@@H]3CC[C@H]4C[C@H](O)[C@@H](N5CCSC(C)(C)C5)C[C@]4(C)[C@H]3C(=O)C[C@]12C`, in data set [2], the IC50 came out at 209 nM. Moreover, the HD50 in the data set on Mus musculus [3] was found to be 13.7 µM/kg. Moreover, the selectivity ratio in data set [4] stood at 16.3.

For `CC(=O)OCC(=O)[C@H]1CC[C@H]2[C@@H]3CC[C@H]4C[C@H](O)[C@@H](N5CCOC(C)(C)C5)C[C@]4(C)[C@H]3C(=O)C[C@]12C`, the POT in data set [1] is 1300 nM. In addition, the IC50 in data set [2] was determined as 951 nM. The molecule also returned an HD50 in the data set with Mus musculus [3] of 21.1 µM/kg.

On to `CC(=O)OCC(=O)[C@H]1CC[C@H]2[C@@H]3CC[C@H]4C[C@H](O)[C@@H](N5CCOCC5)C[C@]4(C)[C@H]3CC[C@]12C`, for which, in data set [1], the POT is 660 nM. Besides, in data set [2], the IC50 was 270 nM. Also, in the data set with Mus musculus [3], the HD50 turned out to be 31 µM/kg.

In the case of `CC1(C)CN([C@H]2C[C@@]3(C)[C@@H](CC[C@H]4[C@@H]5CC[C@H](C(=O)CO)[C@@]5(C)CC(=O)[C@@H]43)C[C@@H]2O)CCO1`, in data set [1], the POT came out at 4400 nM. Further, the IC50 in data set [2] worked out at 5590 nM. Moreover, the HD50 in the data set on Mus musculus [3] worked out at 42.3 µM/kg.

Consider `C[C@]12C[C@H](N3CCOCC3)[C@@H](O)C[C@@H]1CC[C@@H]1[C@@H]2CC[C@]2(C)[C@@H](C(=O)CCl)CC[C@@H]12`, for which, in data set [1], the POT came out at 150 nM. Moreover, in data set [2], the IC50 stood at 171 nM. Also, the HD50 in the data set on Mus musculus [3] turned out to be 8.5 µM/kg. Also, the selectivity ratio in data set [4] came out at 6.1.

For the molecule `C[C@]12C[C@H](N3CCOCC3)[C@@H](O)C[C@@H]1CC[C@@H]1[C@@H]2CC[C@]2(C)[C@@H](C(=O)CO)CC[C@@H]12`, the POT in data set [1] came to 2300 nM. In data set [2], this molecule yielded a half-inhibitory concentration (IC50) of 3040 nM. Besides, in the data set on Mus musculus [3], the HD50 turned out to be 31.6 µM/kg.

On to `CC(=O)[C@H]1CC[C@H]2[C@@H]3CC[C@H]4C[C@H](O)CC[C@]4(C)[C@H]3CC[C@]12C` [BREXANOLONE], for which the POT in data set [1] was found to be 105 nM. Besides, in data set [2], the 50% inhibitory concentration (IC50) was 91 nM. Also, in the data set on Mus musculus [3], the HD50 is 10 µM/kg.

As for `CC(=O)[C@H]1CC[C@H]2[C@@H]3CC[C@H]4C[C@H](O)[C@@H](N5CCOCC5)C[C@]4(C)[C@H]3CC[C@]12C`, the POT in data set [1] was determined as 215 nM. In the data set on Mus musculus [3], this molecule returned an HD50 of 22.2 µM/kg.

As to `CC1(C)CN([C@H]2C[C@@]3(C)[C@@H](CC[C@@H]4[C@@H]3CC[C@]3(C)[C@@H](C(=O)CO)CC[C@@H]43)C[C@@H]2O)CCO1`, in data set [1], the POT came to 310 nM. Moreover, the IC50 in data set [2] worked out at 267 nM. This molecule had an HD50 in the data set with Mus musculus [3] of 18.4 µM/kg.

`CC(=O)[C@H]1CC[C@H]2[C@@H]3CC[C@@H]4C[C@H](O)CC[C@]4(C)[C@H]3CC[C@]12C` [ELTANOLONE]: in data set [1], the POT was 115 nM. The same molecule showed an IC50 in data set [2] of 117 nM. Also, the HD50 in the data set with Mus musculus [3] is 9.5 µM/kg.

As for `CC(=O)SCC(=O)[C@H]1CC[C@H]2[C@@H]3CC[C@H]4C[C@H](O)[C@@H](N5CCOC(C)(C)C5)C[C@]4(C)[C@H]3CC[C@]12C`, the IC50 in data set [2] came to 32 nM. In addition, the SD entry in the data set listed under Mus musculus [5] is “Convulsant”. Moreover, in the data set on Mus musculus [6], the HD50 entry is recorded as “Convulsant”.

`CC(=O)[C@H]1CC[C@H]2[C@@H]3CC[C@H]4C[C@H](O)[C@@H](N5CCOCC5)C[C@]4(C)[C@H]3C(=O)C[C@]12C` came in with a 50% inhibitory concentration (IC50) in data set [2] of 2560 nM. The same molecule registered an HD50 in the data set with Mus musculus [3] of 34.6 µM/kg. Further, the selectivity ratio in data set [4] was determined as 4.6.

As to `CC(C)c1cccc(C(C)C)c1O` [PROPOFOL], in data set [1], the POT is 2000 nM. Besides, in the data set on Mus musculus [3], the HD50 turned out to be 68 µM/kg. The selectivity ratio in data set [4] amounted to 3.5.

As to `C[C@]12C[C@H](N3CCOCC3)[C@@H](O)C[C@@H]1CC[C@H]1[C@@H]3CC[C@H](C(=O)CCl)[C@@]3(C)CC(=O)[C@@H]12`, the POT in data set [1] came out at 1500 nM. This molecule came in with an IC50 in data set [2] of 9040 nM. Moreover, the SD result in the data set filed under Mus musculus [5] is recorded as “Convulsant”. Further, the HD50 entry in the data set with Mus musculus [6] is listed as “Convulsant”.

For `C[C@]12CC[C@@H](O)C[C@@H]1CC[C@@H]1[C@@H]2CC[C@]2(C)[C@@H](C(=O)CO)CC[C@@H]12`, the POT in data set [1] worked out at 300 nM. In data set [2], the 50% inhibitory concentration (IC50) worked out at 220 nM. Also, the HD50 in the data set with Mus musculus [3] turned out to be 18.5 µM/kg.

Take `CC(=O)SCC(=O)[C@H]1CC[C@H]2[C@@H]3CC[C@H]4C[C@H](O)[C@@H](N5CCOC(C)(C)C5)C[C@]4(C)[C@H]3C(=O)C[C@]12C`: the POT in data set [1] was 245 nM. In data set [2], this molecule had an IC50 of 261 nM. This molecule also returned an HD50 in the data set on Mus musculus [3] of 7.9 µM/kg.

Take `CC1(C)CN([C@H]2C[C@@]3(C)[C@@H](CC[C@H]4[C@@H]5CC[C@H](C(=O)CCl)[C@@]5(C)CC(=O)[C@@H]43)C[C@@H]2O)CCO1`: the POT in data set [1] turned out to be 450 nM. The IC50 in data set [2] came out at 206 nM. For the same molecule, in the data set on Mus musculus [3], the HD50 was 13.4 µM/kg.

The values are drawn from ChEMBL document CHEMBL1130383, “Anesthetic activity of novel water-soluble 2 beta-morpholinyl steroids and their modulatory effects at GABAA receptors” (J Med Chem, 1997).
